Published values pooled from the literature.
Each line is one published result; the experiments were not run side by side.
AKT1: RAC-alpha serine/threonine-protein kinase (AKT1, Homo sapiens, UniProt P31749)
DPP4: Dipeptidyl peptidase 4 (DPP4, Homo sapiens, UniProt P27487)
CDK1: Cyclin-dependent kinase 1 (CDK1, Homo sapiens, UniProt P06493)

CNc1ncc2c(/C=C/C(=O)N3CCC(OC)CC3)nn(Cc3cccc(C(F)(F)F)c3)c2n1 — remaining activity (AKT1; enzyme activity; inhibitor; radiometric; 1 µM): 101%
CN(C)c1ncnc2c1ncn2[C@@H]1O[C@H](CCl)[C@@H](NC(=O)[C@@H](CSC(c2ccccc2)c2ccccc2)NC(=O)OC(C)(C)C)[C@H]1O — inhibition (Aminopeptidase N (ANPEP, Homo sapiens, UniProt P15144); enzyme activity; inhibitor; fluorescence; 10 µM): 0%
C=CC(=O)N1CCC(COCC(=O)N2CCN(c3nc(-c4cnc(N)nc4C(F)F)nc(N4CCOC[C@@H]4C)n3)CC2)CC1 — remaining binding (Calcium/calmodulin-dependent protein kinase kinase 2 (CAMKK2, Homo sapiens, UniProt Q96RR4); binding; competition with immobilised ligand; 1 µM): 99%
Cn1c(=O)cc(N2CCC(N)CC2)n(Cc2nc3ccccc3c(=O)n2-c2ccc(F)c(Cl)c2)c1=O — inhibition (DPP4; enzyme activity; inhibitor; 20 µM): 32.5%
Cc1cc([C@@H](C)Nc2ccccc2C(=O)O)c2nc(N3CCC(F)(F)CC3)c(C#N)c(=O)n2c1 — remaining binding (AKT1; binding; competition with immobilised ligand; 1 µM): 100%
O=C(Cn1cc(C=CC(=O)c2ccc(F)cc2)nn1)Nc1nc(-c2ccccc2)cs1 — inhibition (Stromelysin-2 (Homo sapiens, UniProt P09238); enzyme activity; inhibitor; 0.5 µM): 82.4%
O=C1NC(=NCc2cccs2)S/C1=C\c1ccc2ncccc2c1 — inhibition (CDK1; enzyme activity; inhibitor; ADP detection; 100 µM): 100%
Cn1c(=O)cc(N2CCC(N)CC2)n(Cc2nc3ccc(Br)cc3c(=O)n2-c2ccc(F)cc2)c1=O — inhibition (DPP4; enzyme activity; inhibitor; 20 µM): 27.3%
Cc1cc2cc(Oc3ccnc(Nc4cccc(CS(=O)(=O)NCCN(C)C)c4)n3)ccc2[nH]1 — inhibition (CDK1; enzyme activity; inhibitor; ADP detection; 100 µM): 100%
COc1cc(-c2cncc3c2CN(C)Cc2cc(N4CCNCC4)ccc2-3)cc(OC)c1OC — remaining activity (Ephrin type-A receptor 2 (EPHA2, Homo sapiens, UniProt P29317); enzyme activity; inhibitor; 1 µM): 103%
CCO[C@@H](Cc1ccc(OCCc2ccc(OS(C)(=O)=O)cc2)cc1)C(=O)O — inhibition (CDK1; enzyme activity; inhibitor; ADP detection; 10 µM): 65.9%
Cn1c(=O)cc(N2CCC(N)CC2)n(Cc2nc3ccc(Br)cc3c(=O)n2-c2ccccc2)c1=O — inhibition (DPP4; enzyme activity; inhibitor; 20 µM): 12.9%
